Drawing on ChEMBL document CHEMBL4130408, “Photoactivation provides a mechanistic explanation for pan-assay interference behaviour of 2-aminopyrroles in lipoxygenase inhibition” (Eur J Med Chem, 2017), this text covers Activity for 68 molecules.

Molecules are shown by their SMILES.

In the test the target is T1, Polyunsaturated fatty acid lipoxygenase ALOX15 (Homo sapiens) (UniProt P16050).
T1 sequence (whole entry): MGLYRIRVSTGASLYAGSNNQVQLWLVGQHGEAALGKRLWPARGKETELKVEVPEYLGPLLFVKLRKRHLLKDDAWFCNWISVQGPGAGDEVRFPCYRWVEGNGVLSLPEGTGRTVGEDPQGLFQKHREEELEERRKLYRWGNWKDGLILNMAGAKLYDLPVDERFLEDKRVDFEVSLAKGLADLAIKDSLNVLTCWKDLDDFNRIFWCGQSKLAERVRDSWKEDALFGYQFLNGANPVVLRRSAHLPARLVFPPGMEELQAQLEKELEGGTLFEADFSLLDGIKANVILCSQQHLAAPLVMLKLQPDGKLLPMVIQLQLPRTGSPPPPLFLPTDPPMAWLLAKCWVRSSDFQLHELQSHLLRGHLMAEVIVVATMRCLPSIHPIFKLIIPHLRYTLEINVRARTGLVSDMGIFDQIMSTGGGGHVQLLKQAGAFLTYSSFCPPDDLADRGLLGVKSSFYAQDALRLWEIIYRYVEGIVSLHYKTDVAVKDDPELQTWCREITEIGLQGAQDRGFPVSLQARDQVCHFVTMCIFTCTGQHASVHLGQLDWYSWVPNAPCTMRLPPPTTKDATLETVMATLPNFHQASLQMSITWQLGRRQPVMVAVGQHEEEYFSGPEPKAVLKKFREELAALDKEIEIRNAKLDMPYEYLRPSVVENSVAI
Description: Inhibition of recombinant human 15-LOX-1 expressed in Escherichia coli BL21(DE3) assessed as residual activity at 50 uM using linoleic acid as substrate preincubated for 10 mins followed by substrate addition. The essentials: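 h-15-LOX-1 (1:100 enzyme stock, 1:400 final) preincubated 10 min at room temperature with inhibitor in 25 mM HEPES pH 7.4, then linoleic acid added to 25 µM final (inhibitor 50 µM final). 13(S)-HpODE formation read as A234 over time, rate taken from linear part within first 16 min; no-inhibitor = 100%, no-enzyme = 0%. Triplicate.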
For `COc1ccc(C(=O)c2[nH]c(N)c(C(=O)NCCc3c[nH]c4ccccc34)c2-c2ccc(Br)cc2)cc1`, the Activity came to 40.1%.
As for `COCCNC(=O)c1c(N)[nH]c(C(=O)c2ccc(Br)cc2)c1-c1cccc2ccc(OC)cc12`, the Activity is 75.6%.
As to `COc1ccc(-c2c(C(=O)c3ccc(Br)cc3)[nH]c(N)c2C(=O)NCCc2c[nH]c3ccccc23)cc1OC`, the Activity is 63.8%.
In the case of `NC(=O)c1c(N)[nH]c(C(=O)c2ccccc2)c1-c1ccncc1` it was 98.9%; in that of `Nc1[nH]c(C(=O)c2ccccc2)c(-c2ccncc2)c1C(=O)NCc1ccc(Cl)cc1`, 86.6%.
Take `COc1ccc2cccc(-c3c(C(=O)c4ccc(Br)cc4)[nH]c(N)c3C(=O)NC3CCCCC3)c2c1`: the Activity turned out to be 34%.
Consider `Cc1ccc(S(=O)(=O)n2c(-c3ccccc3)cc(C(=O)NC3CC3)c2N)cc1`, for which the Activity is 92.2%.
`CC(C)(C)C(=O)c1c(N)[nH]c(C(=O)c2ccccc2)c1-c1ccc(F)cc1`: the Activity is 91.4%.
The value for `Nc1[nH]c(C(=O)c2ccc(Br)cc2)c(-c2ccc(Br)cc2)c1C(=O)NC1CCCCC1` was 83.4%; that for `COc1ccc(-c2c(C(=O)c3ccccc3)[nH]c(N)c2C(=O)c2ccccc2)cc1OC` was 97.9 to 105%.
In the case of `Nc1[nH]c(C(=O)c2ccc(Br)cc2)c(-c2ccc(Br)cc2)c1C(=O)NCCc1c[nH]c2ccccc12`, the Activity came to 30.6%.
In the case of `COc1ccc(C(=O)c2[nH]c(N)c(C(=O)NCCc3c[nH]c4ccccc34)c2-c2ccc(Cl)cc2)cc1` it was 68.1%; in that of `Cc1cc(C)cc(-c2c(C(=O)c3ccccc3)[nH]c(N)c2C(=O)NCCc2c[nH]c3ccccc23)c1`, -47.3%.
The value for `COC(=O)c1c(N)[nH]c(C(=O)c2ccccc2)c1-c1ccc(Cl)cc1` was 96%; that for `NC(=O)c1c(N)[nH]c(C(=O)c2ccccc2)c1-c1ccccc1C(F)(F)F` was 93.6%.
The value for `Nc1[nH]c(C(=O)c2ccccc2)c(-c2ccncc2)c1C(=O)NCc1cccc2ccccc12` was 95.1%; that for `Nc1[nH]c(C(=O)c2ccccc2)c(-c2ccc(F)cc2)c1C(=O)NCCc1c[nH]c2ccccc12` was 59.6%.
As to `Nc1[nH]c(C(=O)c2ccccc2)c(-c2ccccc2C(F)(F)F)c1C(=O)NCCc1cccs1`, the Activity was 91.5%.
Take `Nc1[nH]c(C(=O)c2ccccc2)c(-c2ccccn2)c1C(=O)c1c[nH]c2ccc(Br)cc12`: the Activity is 55.3%.
The value for `Nc1[nH]c(C(=O)c2ccccc2)c(-c2ccc(Br)cc2)c1C(=O)NC1CC1` was 94.3%.
With `Nc1[nH]c(C(=O)c2ccccc2)c(-c2ccc(Cl)cc2)c1C(=O)c1c[nH]c2ccccc12`, the Activity is 73.9%.
The value for `Nc1[nH]c(C(=O)c2ccccc2)c(-c2ccc(Cl)cc2)c1C(=O)N1CCCC1` was 123%; that for `COc1ccc(C(=O)c2[nH]c(N)c(C(=O)c3c[nH]c4ccccc34)c2-c2ccc(F)c(OC)c2)cc1` was 75.8%.
For the molecule `Nc1[nH]c(C(=O)c2ccc(Br)cc2)c(-c2ccc(Cl)cc2Cl)c1C(=O)NCCc1c[nH]c2ccccc12`, the Activity is 69.3%.
On to `CC(C)(C)C(=O)c1c(N)[nH]c(C(=O)c2ccccc2)c1-c1ccccc1Br`, for which the Activity is 82.9%.
The value for `Nc1[nH]c(C(=O)c2ccccc2)c(-c2ccc(Br)cc2)c1C(=O)N1CCN(CCO)CC1` was 100%; that for `COc1ccc(-c2c(C(=O)c3ccccc3)[nH]c(N)c2C(=O)c2ccc(Br)cc2)cc1OC` was 94.7%; that for `Nc1[nH]c(C(=O)c2ccccc2)c(-c2ccccc2Cl)c1C(=O)c1ccccc1` was 70.9%.
On to `Nc1[nH]c(C(=O)c2ccccc2)c(-c2ccc(Br)cc2)c1C(=O)NC1CCCCC1`, for which the Activity was 87.5%.
For the molecule `Nc1[nH]c(C(=O)c2ccccc2)c(-c2ccc3ccccc3c2)c1C(=O)NCCc1ccc(Cl)cc1`, the Activity is 80.6%.
The value for `Nc1[nH]c(C(=O)c2ccccc2)c(-c2ccc(Cl)cc2Cl)c1C(=O)NCCC1=CCCCC1` was 76.5%; that for `Nc1[nH]c(C(=O)c2ccccc2)c(-c2ccc(Br)cc2)c1C(=O)c1ccccc1` was 63.2%.
The value for `COc1cc(-c2c(C(=O)c3ccccc3)[nH]c(N)c2C(N)=O)ccc1F` was 110%.
Regarding `COc1cc(-c2c(C(=O)c3ccccc3)[nH]c(N)c2C(=O)NCCc2c[nH]c3ccccc23)ccc1F`, the Activity is 37.1%.
The value for `Nc1[nH]c(C(=O)c2ccccc2)c(-c2ccc(Cl)cc2Cl)c1C(=O)c1ccc(Br)cc1` was 88.3%; that for `Cc1ccc(-c2c(C(=O)c3ccccc3)[nH]c(N)c2C(=O)NCCc2c[nH]c3ccccc23)cc1` was 33.3%.
The value for `Nc1[nH]c(C(=O)c2ccccc2)c(-c2ccccc2C(F)(F)F)c1C(=O)NCc1ccc(F)cc1` was 92.2%; that for `Nc1[nH]c(C(=O)c2ccccc2)c(-c2cccc3ccccc23)c1C(=O)c1c(-c2ccccc2)[nH]c2ccccc12` was 89.9%.
As to `Nc1[nH]c(C(=O)c2ccccc2)c(-c2cccc(C(F)(F)F)c2)c1C(=O)NCCc1c[nH]c2ccccc12`, the Activity came to 52.6%.
The value for `Nc1[nH]c(C(=O)c2ccccc2)c(-c2ccc(Cl)c(Cl)c2)c1C(=O)NCCc1c[nH]c2ccccc12` was 36.8%; that for `Nc1[nH]c(C(=O)c2ccccc2)c(-c2ccc(Cl)cc2)c1C(=O)c1c[nH]c2ccc(Br)cc12` was 50.9%.
The value for `CC(C)(C)C(=O)c1c(N)[nH]c(C(=O)c2ccccc2)c1-c1c(F)cccc1F` was 91.9%; that for `CN(C)c1ccc(-c2c(C(=O)c3ccccc3)[nH]c(N)c2C(N)=O)cc1` was 103%.
On to `N#Cc1c(N)[nH]c(C(=O)c2ccccc2)c1-c1ccccc1Br`, for which the Activity is 62.3%.
As for `Cc1cc(C)cc(-c2c(C(=O)c3ccc(Br)cc3)[nH]c(N)c2C(=O)NCc2ccc(Cl)cc2)c1`, the Activity is 98.5%.
Consider `CC(C)(C)C(=O)c1c(N)[nH]c(C(=O)c2ccccc2)c1-c1ccc(Cl)cc1`, for which the Activity came to 94.5%.
The value for `N#Cc1c(N)[nH]c(C(=O)c2ccccc2)c1-c1ccc(Br)cc1` was 63.4%.
Consider `NC(=O)c1c(N)[nH]c(C(=O)c2ccccc2)c1-c1cccnc1`, for which the Activity is 99.1%.
For `Nc1[nH]c(C(=O)c2ccccc2)c(-c2ccc([N+](=O)[O-])cc2)c1C(=O)NCCc1c[nH]c2ccccc12`, the Activity was determined as 54.3%.
In the case of `Nc1[nH]c(C(=O)c2ccccc2)c(-c2ccccc2C(F)(F)F)c1C(=O)NCCc1c[nH]c2ccccc12` it was 45.5%; in that of `NC(=O)c1c(N)[nH]c(C(=O)c2ccccc2)c1-c1ccc2ccccc2c1`, 79.1%.
In the case of `COc1ccc(C(=O)c2[nH]c(N)c(C(N)=O)c2-c2ccc(O)c(OC)c2)cc1`, the Activity was 67.1%.
In the case of `Nc1[nH]c(C(=O)c2ccc(Br)cc2)c(-c2c(F)cccc2F)c1C(=O)NCCc1c[nH]c2ccccc12` it was 69.3%; in that of `Nc1[nH]c(C(=O)c2ccccc2)c(-c2cccc3ccccc23)c1C(=O)c1ccccc1`, 108%; in that of `Nc1[nH]c(C(=O)c2ccccc2)c(-c2cccnc2)c1C(=O)NCCc1c[nH]c2ccccc12`, 82.5%.
In the case of `Nc1[nH]c(C(=O)c2ccccc2)c(-c2ccccc2C(F)(F)F)c1C(=O)NCc1cccc2ccccc12` it was 85%; in that of `Cc1[nH]c2ccccc2c1C(=O)c1c(N)[nH]c(C(=O)c2ccc(Br)cc2)c1-c1ccc(Br)cc1`, 29.7%.
The value for `COc1ccc(C(=O)c2[nH]c(N)c(C(=O)NCCc3c[nH]c4ccccc34)c2-c2ccc(OC)c(OC)c2)cc1` was 70.3%; that for `Nc1[nH]c(C(=O)c2ccc(Br)cc2)c(-c2ccc(Br)cc2)c1C(=O)NC1CC1` was 95%.
Consider `Nc1[nH]c(C(=O)c2ccccc2)c(-c2ccccn2)c1C(=O)c1c[nH]c2ccccc12`, for which the Activity was determined as 104%.
Take `Nc1[nH]c(C(=O)c2ccccc2)c(-c2ccc(Cl)cc2[N+](=O)[O-])c1C(=O)NCCc1c[nH]c2ccccc12`: the Activity came out at 72.5%.
Consider `Nc1[nH]c(C(=O)c2ccccc2)c(-c2ccccc2)c1C(=O)NCCc1c[nH]c2ccccc12`, for which the Activity stood at 63.2%.
On to `CCCCNC(=O)c1c(N)[nH]c(C(=O)c2ccccc2)c1-c1ccc(Cl)cc1`, for which the Activity was found to be 104%.
`COc1ccc2cccc(-c3c(C(=O)c4ccc(Br)cc4)[nH]c(N)c3C(=O)NCc3ccc(F)c(F)c3)c2c1`: the Activity was found to be 86.3%.
As to `Nc1[nH]c(C(=O)c2ccc(Br)cc2)c(-c2ccccn2)c1C(=O)NCCc1c[nH]c2ccccc12`, the Activity is 42%.
On to `Nc1[nH]c(C(=O)c2ccc(Br)cc2)c(-c2ccc3c(c2)OCO3)c1C(=O)NCCc1c[nH]c2ccccc12`, for which the Activity was 75.9%.
In the case of `Nc1[nH]c(C(=O)c2ccc(Cl)cc2)c(-c2ccc(Br)cc2)c1C(=O)NCc1ccc(Cl)cc1Cl` it was 105%; in that of `Nc1[nH]c(C(=O)c2ccccc2)c(-c2cccc3ccccc23)c1C(=O)c1cccs1`, 73.7%.
